Data as given in ChEMBL document CHEMBL1134324, “Chemosensitization of a multidrug-resistant Leishmania tropica line by new sesquiterpenes from Maytenus magellanica and Maytenus chubutensis” (J Med Chem, 2001).

Key:
Assay type in all cases: functional
[1] = system: Leishmania tropica; assay: Growth inhibition of wild type L. Tropica parasite at 30 uM concentration
Procedure, shortened: (§1)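 Intrinsic toxicity assay on wild-type LRC clone promastigotes, log phase, 3 × 10⁵ cells per well, exposed to sesquiterpene without DNM (DMSO stock diluted in medium; final DMSO ≤0.3%). Incubated 72 h at 28 °C in RPMI 1640-modified medium with 20% FBS. Viability read by MTT (4 h, SDS solubilization, 540 nm). Survival is absorbance ratio to untreated control, expressed as %GI.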

[2] = system: Leishmania tropica; assay: Growth inhibition of wild type L. Tropica parasite at 15 uM concentration; procedure, shortened: as §1
[3] = system: Leishmania tropica; assay: Growth inhibition of MDR (DNM-R150) L. Tropica line at 15 uM concentration
Procedure, shortened: (§2)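 Daunomycin-resistant (DNM-R150) promastigotes, log phase, 3 × 10⁵ cells per well, co-exposed to 150 μM DNM plus sesquiterpene (DMSO stock diluted in medium; final DMSO ≤0.3%). Incubated 72 h at 28 °C in RPMI 1640-modified medium with 20% heat-inactivated FBS. MTT added for 4 h, formazan dissolved in 20% SDS, A540 read. %GI calculated relative to control cells given the same DNM without modulator.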

[4] = system: Leishmania tropica; assay: Growth inhibition of MDR (DNM-R150) L. Tropica line at 30 uM concentration; procedure, shortened: as §2
[5] = system: Leishmania tropica; assay: Growth inhibition of wild type L. Tropica parasite at 7.5 uM concentration; procedure, shortened: as §1
[6] = system: Leishmania tropica; assay: Growth inhibition of MDR (DNM-R150) L. Tropica line at 7.5 uM concentration; procedure, shortened: as §2

With CC(=O)O[C@H]1[C@H](O)[C@@H](C)C23OC(C)(C)C(C[C@H](OC(=O)c4ccccc4)[C@]2(C)[C@H]1OC(=O)c1ccccc1)[C@H]3OC(C)=O (some centres undefined) the inhibition [1] was 11.7%, the inhibition [2] was 3.5% and the inhibition [3] was 54%. The inhibition [4] was 77.5%, the inhibition [5] was 0% and the inhibition [6] was 32%.
With CC(=O)O[C@@H]1[C@H](OC(=O)c2cccnc2)[C@@]2(C)[C@@H](OC(=O)c3ccccc3)[C@@H](OC(=O)c3ccccc3)C3CC2(OC3(C)C)[C@@](C)(O)[C@H]1OC(C)=O (some centres undefined) the inhibition [1] was 11%, the inhibition [2] was 6% and the inhibition [3] was 54%. The inhibition [4] was 89%, the inhibition [5] was 0.5% and the inhibition [6] was 23.9%.
For CC(=O)OC[C@]12[C@@H](OC(=O)c3ccccc3)CC3[C@@H](OC(=O)c4ccccc4)C1(OC3(C)C)[C@H](C)C[C@@H](OC(=O)c1cccnc1)[C@@H]2OC(C)=O (some centres undefined), the inhibition [1] was 35%, the inhibition [2] was 27.5% and the inhibition [3] was 87.9%. The inhibition [4] was 93.7%, the inhibition [5] was 11.5% and the inhibition [6] was 83.7%.
With CC(=O)O[C@H]1C[C@](C)(O)C23CC(C[C@H](OC(=O)/C=C/c4ccccc4)[C@]2(C)[C@H]1OC(=O)c1ccccc1)C(C)(C)O3 (some centres undefined) the inhibition [1] was 7.5%, the inhibition [2] was 7.3% and the inhibition [3] was 92.8%. For the same compound, the inhibition [4] was 94.3%, the inhibition [5] was 0% and the inhibition [6] was 88.2%.
CC(=O)O[C@H]1C[C@](C)(O)C23CC(C[C@H](OC(=O)c4ccccc4)[C@]2(C)[C@H]1OC(=O)c1ccccc1)C(C)(C)O3 (some centres undefined) gave an inhibition [1] of 13.3%, an inhibition [2] of 4.1% and an inhibition [3] of 89.7%. For the same compound, the inhibition [4] was 94%, the inhibition [5] was 5.3% and the inhibition [6] was 82%.
With CC(=O)O[C@@H]1C2[C@H](OC(C)=O)[C@H](OC(=O)c3ccccc3)[C@]3(C)[C@@H](OC(=O)c4ccccc4)[C@H](OC(=O)c4ccccc4)C[C@](C)(O)C13OC2(C)C (some centres undefined) the inhibition [1] was 16.2%, the inhibition [2] was 19.7% and the inhibition [3] was 82.2%. For the same compound, the inhibition [4] was 92%, the inhibition [5] was 9.7% and the inhibition [6] was 60.3%.
With CC(=O)O[C@@H]1[C@H](OC(=O)c2ccccc2)[C@@]2(C)[C@@H](OC(=O)c3ccccc3)[C@@H](OC(=O)c3ccccc3)C3CC2(OC3(C)C)[C@@](C)(O)[C@H]1OC(C)=O (some centres undefined) the inhibition [1] was 20.5%, the inhibition [2] was 15.8% and the inhibition [3] was 79%. For the same compound, the inhibition [4] was 93%, the inhibition [5] was 0.5% and the inhibition [6] was 48.7%.
Work on CC(=O)OC[C@]12[C@@H](OC(=O)c3ccccc3)CC3[C@@H](OC(=O)c4ccccc4)C1(OC3(C)C)[C@@](C)(O)C[C@@H](OC(=O)c1cccnc1)[C@@H]2OC(C)=O (some centres undefined) yielded an inhibition [1] of 45%, an inhibition [2] of 25.8% and an inhibition [3] of 91.3%. For the same compound, the inhibition [4] was 94.8%, the inhibition [5] was 8.2% and the inhibition [6] was 80.7%.
CC(=O)O[C@@H]1[C@H](OC(=O)c2ccccc2)[C@@]2(C)[C@@H](OC(=O)c3ccccc3)CC3[C@@H](OC(C)=O)C2(OC3(C)C)[C@@](C)(O)[C@H]1OC(=O)c1cccnc1 (some centres undefined) was tested, and the inhibition [1] was 3.7%, the inhibition [2] was 0.7% and the inhibition [3] was 30.7%. The inhibition [4] was 69.5%, the inhibition [5] was 2.2% and the inhibition [6] was 10%.
With CC(=O)O[C@@H]1C2[C@H](OC(C)=O)[C@H](OC(=O)c3ccccc3)[C@]3(C)[C@@H](OC(=O)c4ccccc4)[C@H](OC(=O)c4cccnc4)C[C@@H](C)C13OC2(C)C (some centres undefined) the inhibition [1] was 13.3%, the inhibition [2] was 13% and the inhibition [3] was 79.3%. The inhibition [4] was 94.5%, the inhibition [5] was 1.7% and the inhibition [6] was 42.2%.
With CC(=O)O[C@@H]1[C@H](OC(=O)c2ccccc2)[C@@]2(C)[C@@H](OC(=O)c3ccccc3)[C@@H](OC(C)=O)C3CC2(OC3(C)C)[C@@](C)(O)[C@H]1OC(C)=O (some centres undefined) the inhibition [1] was 23%, the inhibition [2] was 14.4% and the inhibition [3] was 65%. For the same compound, the inhibition [4] was 90%, the inhibition [5] was 1.7% and the inhibition [6] was 39%.
Work on CC(=O)O[C@@H]1[C@H](OC(=O)c2ccccc2)[C@@]2(C)[C@@H](OC(=O)/C=C/c3ccccc3)C[C@H]3[C@@H](OC(C)=O)[C@]2(OC3(C)C)[C@@](C)(O)[C@H]1OC(=O)c1cccnc1 yielded an inhibition [1] of 1.9%, an inhibition [2] of 1.5% and an inhibition [3] of 13.5%. It also gave an inhibition [4] of 45%, an inhibition [5] of 1.5% and an inhibition [6] of 7.3%.
CC(=O)O[C@@H]1[C@H](OC(=O)/C=C/c2ccccc2)[C@@]2(C)[C@@H](OC(=O)c3ccccc3)CC3CC2(OC3(C)C)[C@@](C)(O)[C@H]1OC(=O)c1cccnc1 (some centres undefined) was tested, and the inhibition [1] was 7.5%, the inhibition [2] was 3.7% and the inhibition [3] was 90.3%. For the same compound, the inhibition [4] was 94.7%, the inhibition [5] was 2.5% and the inhibition [6] was 82%.
CC(=O)O[C@@H]1[C@H](OC(=O)c2cccnc2)[C@@]2(C)[C@@H](OC(=O)c3ccccc3)[C@@H](OC(C)=O)C3CC2(OC3(C)C)[C@@](C)(O)[C@H]1OC(=O)c1ccccc1 (some centres undefined) gave an inhibition [1] of 19.7%, an inhibition [2] of 12.9% and an inhibition [3] of 44%. For the same compound, the inhibition [4] was 69.7%, the inhibition [5] was 0% and the inhibition [6] was 21.4%.
